These results are taken from paper PMC4109633 (Drug Design, Development and Therapy, 2014).

Marks after values point to notes of the source that are not given here.

Type in all cases: cell-based
Data set [1] relates to Salmonella typhimurium TA1535. Description: Ames Salmonella/microsomal mutagenicity assay. Conditions: presence of S9 mix, spontaneous 67.0±6.1.
The subject of data set [2] is Salmonella typhimurium TA1535. The data set is described as follows: Cytotoxicity in liquid medium. Conditions: mean ± SEM. Put shortly: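 TA1535 was grown in broth microdilution with test compound at 25, 50 or 100 µM. Viability was expressed as % of untreated control (mean ± SEM), triplicate.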
The test system of data set [3] is Salmonella typhimurium TA1535. The data set is described as follows: Antimutagenicity assay against sodium azide. The settings on record: for NaN3 mutagenicity (revertant colonies/plate; mean ± SEM): NaN3 2 μg/plate, spontaneous 29.3±5.3. Put shortly: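 TA1535 was exposed to test compound at 10 or 20 µM with NaN₃ (2 µg/plate) in two schemes. In pre-exposure, compound and bacteria were shaken 30 min at 37°C before mutagen was added. In co-exposure, bacteria, mutagen and compound were incubated together 30 min at 37°C. Cells were then plated on minimal glucose agar, and revertants counted at 48 h, in triplicate. Mutant frequency = mutant colonies/viable colonies.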

Data set [4] deals with Salmonella typhimurium TA1535. The data set is described as follows: Antimutagenicity assay against benzo[a]pyrene with S9 mix. The settings on record: for B[a]P mutagenicity (revertant colonies/plate; mean ± SEM): B[a]P 20 μM + S9 mix, spontaneous 105.0±13.1; for Mutant frequency (benzo[a]pyrene): mutant colonies/viable colonies; for Antimutagenic potential against B[a]P: low concentration investigated.

Setting [5] is: co-exposure, 20 μM, mutant colonies/viable colonies.
[6] abbreviates: pre-exposure, 10 μM, mutant colonies/viable colonies.
Setting [7] is: pre-exposure, 20 μM, mutant colonies/viable colonies.
The mark [8] stands for this setting: co-exposure, 10 μM, mutant colonies/viable colonies.

On to `N#Cc1ccc(-c2ccc(-c3ccco3)o2)c(F)c1` [Compound 4a, 4-(2,2′-Bifuran-5-yl)-3-fluorobenzonitrile], for which the “Fluoroarylbichalcophene mutagenicity (revertant colonies/plate; mean ± SEM)” value in data set [1] (10 μM) is reported as 63.3±5.5 revertant colonies/plate; in data set [1] (20 μM) it was 69.7±7.0 revertant colonies/plate. Further, the “Viability at fluoroarylbichalcophene concentrations (% of control)” value (shortened to “Viability … (% of control)”) in data set [2] (25 μM) is listed as 100.0±8.5 % of control; in data set [2] (50 μM), 66.3±5.6 ^a % of control; in data set [2] (100 μM), 45.7±3.5 ^a % of control. Besides, the “NaN3 mutagenicity (revertant colonies/plate; mean ± SEM)” value in data set [3] (co-exposure, 10 μM) is 75.0±2.3 revertant colonies/plate; in data set [3] (co-exposure, 20 μM), 34.3±4.9 revertant colonies/plate; in data set [3] (pre-exposure, 10 μM) it was 47.7±6.5 revertant colonies/plate; in data set [3] (pre-exposure, 20 μM), 26.0±5.5 revertant colonies/plate. Moreover, the “Mutant frequency (sodium azide)” value came to 0.69 in data set [3] (setting [5]), 0.99 in data set [3] (setting [6]) and 0.52 in data set [3] (setting [7]). In addition, the “B[a]P mutagenicity (revertant colonies/plate; mean ± SEM)” value in data set [4] (co-exposure, 10 μM) worked out at 270.0±19.0 revertant colonies/plate; in data set [4] (co-exposure, 20 μM), 268.0±16.6 revertant colonies/plate; in data set [4] (pre-exposure, 10 μM), 267.0±11.0 revertant colonies/plate; in data set [4] (pre-exposure, 20 μM), 267.7±13.0 revertant colonies/plate. Further, the “Mutant frequency (benzo[a]pyrene)” value is 4.08 in data set [4] (co-exposure, 10 μM); 4.14 in data set [4] (co-exposure, 20 μM); 4.04 in data set [4] (pre-exposure, 10 μM); 4.14 in data set [4] (pre-exposure, 20 μM).
Regarding `N#Cc1ccc(-c2ccc(-c3ccco3)o2)cc1F` [Compound 4b, 4-(2,2′-Bifuran-5-yl)-2-fluorobenzonitrile], the entries for the “Fluoroarylbichalcophene mutagenicity (revertant colonies/plate; mean ± SEM)” value in data set [1] (10 μM) and in data set [1] (20 μM) were 64.3±4.0 revertant colonies/plate and 71.3±4.0 revertant colonies/plate, respectively. Moreover, the “Viability … (% of control)” value in data set [2] (25 μM) was 88.3±7.4 % of control; in data set [2] (50 μM), 64.7±6.6 ^a % of control; in data set [2] (100 μM), 29.0±3.1 ^a % of control. For the same molecule, the “NaN3 mutagenicity (revertant colonies/plate; mean ± SEM)” value in data set [3] (co-exposure, 10 μM) stood at 35.3±2.8 revertant colonies/plate; in data set [3] (co-exposure, 20 μM) it was 32.7±5.5 revertant colonies/plate; in data set [3] (pre-exposure, 10 μM) it was 69.7±8.0 revertant colonies/plate; in data set [3] (pre-exposure, 20 μM) it was 48.3±5.0 revertant colonies/plate. For the same molecule, the “Mutant frequency (sodium azide)” value in data set [3] (setting [8]) was found to be 0.65; in data set [3] (setting [5]), 0.64; in data set [3] (setting [6]), 1.28; in data set [3] (setting [7]), 0.95. Also, the “B[a]P mutagenicity (revertant colonies/plate; mean ± SEM)” value in data set [4] (co-exposure, 10 μM) was determined as 193.0±15.7 revertant colonies/plate; in data set [4] (co-exposure, 20 μM) it was 154.7±16.5 revertant colonies/plate; in data set [4] (pre-exposure, 10 μM), 239.3±10.5 revertant colonies/plate; in data set [4] (pre-exposure, 20 μM), 238.0±7.6 revertant colonies/plate. For the same molecule, the “Mutant frequency (benzo[a]pyrene)” value in data set [4] (co-exposure, 10 μM) came out at 3.00; in data set [4] (co-exposure, 20 μM) it was 2.41; in data set [4] (pre-exposure, 10 μM) it was 3.72; in data set [4] (pre-exposure, 20 μM), 3.70.
With `N#Cc1ccc(-c2ccc(-c3cccs3)o2)c(F)c1` [Compound 4c, 3-Fluoro-4-(5-(thiophen-2-yl)furan-2-yl)benzonitrile], the “Fluoroarylbichalcophene mutagenicity (revertant colonies/plate; mean ± SEM)” value came to 65.3±5.4 revertant colonies/plate in data set [1] (10 μM) and 68.7±5.5 revertant colonies/plate in data set [1] (20 μM). The “Viability … (% of control)” value in data set [2] (25 μM) is on record as 104.7±11.6 % of control; in data set [2] (50 μM), 61.0±7.0 ^a % of control; in data set [2] (100 μM), 2.7±0.4 ^a % of control. Besides, the “NaN3 mutagenicity (revertant colonies/plate; mean ± SEM)” value stood at 44.7±6.0 revertant colonies/plate in data set [3] (co-exposure, 10 μM); 40.0±5.0 revertant colonies/plate in data set [3] (co-exposure, 20 μM); 51.0±6.6 revertant colonies/plate in data set [3] (pre-exposure, 10 μM); 53.7±9.3 revertant colonies/plate in data set [3] (pre-exposure, 20 μM). Besides, the “Mutant frequency (sodium azide)” value worked out at 0.81 in data set [3] (setting [8]), 0.78 in data set [3] (setting [5]) and 0.93 in data set [3] (setting [6]). Moreover, the “B[a]P mutagenicity (revertant colonies/plate; mean ± SEM)” value in data set [4] (co-exposure, 10 μM) is listed as 279.3±19.5 revertant colonies/plate; in data set [4] (co-exposure, 20 μM) it was 269.3±9.0 revertant colonies/plate; in data set [4] (pre-exposure, 10 μM), 177.0±11.3 revertant colonies/plate; in data set [4] (pre-exposure, 20 μM), 153.7±7.0 revertant colonies/plate. In addition, the “Mutant frequency (benzo[a]pyrene)” value in data set [4] (co-exposure, 10 μM) is 4.43; in data set [4] (co-exposure, 20 μM), 4.41; in data set [4] (pre-exposure, 10 μM), 2.81; in data set [4] (pre-exposure, 20 μM), 2.52. For the same molecule, in data set [4] (co-exposure), the “Antimutagenic potential against B[a]P” value is “no significant activity”.
Take `N#Cc1ccc(-c2ccc(-c3cccs3)o2)cc1F` [Compound 4d, 2-Fluoro-4-(5-(thiophen-2-yl)furan-2-yl)benzonitrile]: the entries for the “Fluoroarylbichalcophene mutagenicity (revertant colonies/plate; mean ± SEM)” value in data set [1] (10 μM) and in data set [1] (20 μM) were 68.7±6.0 revertant colonies/plate and 67.7±6.1 revertant colonies/plate, respectively. The “Viability … (% of control)” value in data set [2] (25 μM) was 71.7±5.0 % of control; in data set [2] (50 μM), 59.7±4.7 ^a % of control; in data set [2] (100 μM), 3.0±0.2 ^a % of control. Also, the “NaN3 mutagenicity (revertant colonies/plate; mean ± SEM)” value in data set [3] (co-exposure, 10 μM) turned out to be 47.7±2.7 revertant colonies/plate; in data set [3] (co-exposure, 20 μM) it was 49.7±6.4 revertant colonies/plate; in data set [3] (pre-exposure, 10 μM), 36.0±2.7 revertant colonies/plate; in data set [3] (pre-exposure, 20 μM) it was 29.7±4.0 revertant colonies/plate. Further, the “Mutant frequency (sodium azide)” value in data set [3] (setting [8]) worked out at 0.92; in data set [3] (setting [5]), 0.94; in data set [3] (setting [6]) it was 0.69; in data set [3] (setting [7]), 0.56. The “B[a]P mutagenicity (revertant colonies/plate; mean ± SEM)” value in data set [4] (co-exposure, 10 μM) came to 287.7±16.0 revertant colonies/plate; in data set [4] (co-exposure, 20 μM), 204.0±5.3 revertant colonies/plate; in data set [4] (pre-exposure, 10 μM), 271.0±16.5 revertant colonies/plate; in data set [4] (pre-exposure, 20 μM), 271.0±12.2 revertant colonies/plate. The “Mutant frequency (benzo[a]pyrene)” value in data set [4] (co-exposure, 10 μM) worked out at 4.38; in data set [4] (co-exposure, 20 μM), 3.29; in data set [4] (pre-exposure, 10 μM) it was 4.12; in data set [4] (pre-exposure, 20 μM), 4.37. Besides, in data set [4] (co-exposure), the “Antimutagenic potential against B[a]P” value was “no significant activity”.
For `N#Cc1ccc(-c2ccc(-c3cccs3)s2)cc1F` [Compound 4e, 4-(2,2′-Bithiophen-5-yl)-2-fluorobenzonitrile], the results for the “Fluoroarylbichalcophene mutagenicity (revertant colonies/plate; mean ± SEM)” value in data set [1] (10 μM) and in data set [1] (20 μM) were 65.3±6.2 revertant colonies/plate and 66.7±6.7 revertant colonies/plate, respectively. The “Viability … (% of control)” value is given as 104.0±9.9 % of control in data set [2] (25 μM), 64.7±8.1 ^a % of control in data set [2] (50 μM) and 22.3±2.2 ^a % of control in data set [2] (100 μM). Besides, the “NaN3 mutagenicity (revertant colonies/plate; mean ± SEM)” value in data set [3] (co-exposure, 10 μM) was found to be 36.7±4.7 revertant colonies/plate; in data set [3] (co-exposure, 20 μM), 25.0±5.6 revertant colonies/plate; in data set [3] (pre-exposure, 10 μM) it was 24.7±3.5 revertant colonies/plate; in data set [3] (pre-exposure, 20 μM), 21.7±2.1 revertant colonies/plate. The “Mutant frequency (sodium azide)” value in data set [3] (setting [8]) stood at 0.66; in data set [3] (setting [5]), 0.48; in data set [3] (setting [6]) it was 0.44; in data set [3] (setting [7]) it was 0.42. Also, the “B[a]P mutagenicity (revertant colonies/plate; mean ± SEM)” value turned out to be 282.3±16.6 revertant colonies/plate in data set [4] (co-exposure, 10 μM); 285.0±18.1 revertant colonies/plate in data set [4] (co-exposure, 20 μM); 241.3±11.0 revertant colonies/plate in data set [4] (pre-exposure, 10 μM); 201.0±10.5 revertant colonies/plate in data set [4] (pre-exposure, 20 μM). In addition, the “Mutant frequency (benzo[a]pyrene)” value in data set [4] (co-exposure, 10 μM) is reported as 4.28; in data set [4] (co-exposure, 20 μM), 4.38; in data set [4] (pre-exposure, 10 μM) it was 3.66; in data set [4] (pre-exposure, 20 μM), 3.09. In data set [4] (co-exposure), the “Antimutagenic potential against B[a]P” value is “no significant activity”.
Regarding `[N-]=[N+]=[N-].[Na+]` [NaN3, sodium azide, reference compound], the “Mutant frequency, NaN3 alone” value in data set [3] (NaN3 without fluoroarylbichalcophene, mutant colonies/viable colonies) was 2.65 (100).
